Measurements published in ChEMBL document CHEMBL1914305, “Synthesis and structure-activity evaluation of isatin-β-thiosemicarbazones with improved selective activity toward multidrug-resistant cells expressing P-glycoprotein” (J Med Chem, 2011).
Activity calls are given as the source filed them. The calls are words filed in the database; no cut-off is given here.

Experiments:
[1] = Cytotoxicity against vinblastine-selected human KBV1 cells after 72 hrs by MTT assay; type: functional, cell-based; conditions: KB-V1, 72 h
In short: (§1)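 Grown in DMEM with 10% FBS. MTT assay: 4000 cells/well, 24 h settling, serial dilutions of drug, 72 h at 37 °C in 5% CO2. MTT in IMDM 4 h, then acidified ethanol 15 min, A570 with 690 nm background. IC50 is the concentration reducing absorbance to 50% of untreated control. Three experiments in triplicate. KB-V1-R comes from KB-V1 grown long-term drug-free.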

[2] = Cytotoxicity against human KB-3-1 cells after 72 hrs by MTT assay; type: functional, cell-based; conditions: KB 3-1, 72 h
In short: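 Grown in DMEM with 10% FBS. MTT assay: 4000 cells/well, 24 h settling, serial dilutions of drug, 72 h at 37 °C in 5% CO2. MTT in IMDM 4 h, then acidified ethanol 15 min, A570 with 690 nm background. Three experiments in triplicate. KB-V1-R comes from KB-V1 grown long-term drug-free.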

[3] = Selectivity ratio of IC50 for human KB-3-1 cells to IC50 for human KBV1 cells selected at 1 ug/mL vinblastine; type: functional
In short: (§2)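 Selectivity ratio: IC50 in the parental or empty-vector cells divided by IC50 in the P-gp-expressing cells (KB-V1, or ABCB1-transfected LLC-PK1). MTT assay: 4000 cells/well established for 24 h, then 72 h exposure to serially diluted drug at 37 °C, 5% CO2. MTT for 4 h, acidified ethanol lysis, A570 corrected at A690. IC50 is the concentration giving 50% of untreated absorbance, from at least three experiments.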

NIH3T3 [4] = assay: Cytotoxicity against mouse NIH/3T3 cells transfected with wild type p-glycoprotein ABCB1 selected at 600 ug/ml vincristine after 72 hrs by MTT assay; type: functional, cell-based; conditions: NIH3T3, 72 h, in the assay text read “600 ng/ml” for “600 ug/ml”; in short: as §1
NIH3T3 [5] = assay: Cytotoxicity against mouse NIH/3T3 cells selected at 30 ug/ml vincristine after 72 hrs by MTT assay; type: functional, cell-based; conditions: NIH3T3, 72 h, in the assay text read “30 ng/ml” for “30 ug/ml”; in short: as §1
HEK293 [6] = assay: Cytotoxicity against human HEK293 cells after 72 hrs by MTT assay; type: functional, cell-based; conditions: HEK293, 72 h; in short: as §1
LLC-PK1 [7] = assay: Cytotoxicity against pig LLC-PK1 cells transfected with empty vector after 72 hrs by MTT assay; type: cell-based; conditions: Sus scrofa, LLC-PK1, 72 h
In short: (§3)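 LLC-PK1 empty-vector lines grown in M199 with 10% FBS; transfected lines also in 0.5 mg/mL G418. MTT assay: 4000 cells/well for 24 h, then serially diluted drug for 72 h at 37 °C, 5% CO2. MTT 4 h, acidified ethanol, A570 minus 690 nm. IC50 is 50% of untreated absorbance. Triplicate wells, three experiments.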

NIH3T3 [8] = assay: Cytotoxicity against mouse NIH/3T3 cells after 72 hrs by MTT assay; type: cell-based; conditions: NIH3T3, 72 h; in short: as §1
[9] = Cytotoxicity against human Ew36 cells selected at 120 ng/mL vincristine after 72 hrs by MTT assay; type: functional, cell-based; conditions: Ew36, 72 h
In short: (§4)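 Lines grown in RPMI with 10% FBS and 2 mM L-glutamine. MTT assay: 4000 cells/well attached 24 h before serially diluted drug, then 72 h exposure at 37 °C, 5% CO2. MTT in IMDM 4 h, lysis in acidified ethanol 15 min, absorbance 570 nm minus 690 nm. IC50 is the concentration halving untreated absorbance. Three independent experiments, each in triplicate.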

[10] = Cytotoxicity against human Ew36 cells after 72 hrs by MTT assay; type: functional, cell-based; conditions: Ew36, 72 h; in short: as §4
NIH3T3 [11] = assay: Cytotoxicity against 2.4 ug/mL vincristine selected mouse NIH/3T3 cells transfected with P-gp Ser to Asp phosphorylation mutant after 72 hrs by MTT assay; type: functional, cell-based; conditions: NIH3T3, 72 h; in short: as §1
SW-620 [12] = assay: Cytotoxicity against human SW620 cells selected at 20 ng/mL adriamycin after 72 hrs by MTT assay; type: functional, cell-based; conditions: SW-620, 72 h; in short: as §4
NCI/ADR-RES = assay: Cytotoxicity against adriamycin-selected human NCI/ADR-RES cells after 72 hrs by MTT assay; type: functional, cell-based; in short: as §4
NIH3T3 [13] = assay: Cytotoxicity against mouse NIH/3T3 cells transfected with wild-type P-gp G185 after 72 hrs by MTT assay; type: functional, cell-based; conditions: NIH3T3, 72 h; in short: as §1
[14] = Cytotoxicity against doxorubicin-selected human ZR-75B cells after 72 hrs by MTT assay; type: functional, cell-based; in short: as §4
[15] = Cytotoxicity against human MES-SA cells after 72 hrs by MTT assay; type: functional, cell-based
In short: (§5)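 MES-SA and MES-SA/Dx5 lines kept in McCoy's 5A with 10% FBS. MTT assay: seeded at 4000 cells/well for 24 h, serial drug dilutions, 72 h at 37 °C and 5% CO2. MTT 4 h, acidified ethanol lysis, A570 corrected at 690 nm. IC50 is 50% absorbance versus untreated wells. Three separate experiments in triplicate.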

NIH3T3 [16] = assay: Cytotoxicity against mouse NIH/3T3 cells selected at 1 ug/mL colchicine after 72 hrs by MTT assay; type: functional, cell-based; conditions: NIH3T3, 72 h; in short: as §1
LLC-PK1 [17] = assay: Cytotoxicity against pig LLC-PK1 cells after 72 hrs by MTT assay; type: cell-based; conditions: Sus scrofa, LLC-PK1, 72 h; in short: as §3
CHO [18] = assay: Cytotoxicity against CHO cells selected at 1 ug/mL colchicine after 72 hrs by MTT assay; type: functional, cell-based; conditions: Cricetulus griseus
In short: (§6)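 CHO and colchicine-selected C5 cells kept in AlphaMEM with 10% FBS. MTT assay: 4000 cells/well settled 24 h, then serially diluted drug added. Incubated 72 h at 37 °C, 5% CO2. MTT in IMDM for 4 h, then acidified ethanol lysis for 15 min. Read A570, background-corrected at 690 nm. IC50 is the concentration giving 50% of untreated absorbance. Three experiments, each in triplicate.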

SW-620 [19] = assay: Cytotoxicity against human SW620 cells after 72 hrs by MTT assay; type: functional, cell-based; conditions: SW-620, 72 h; in short: as §4
[20] = Cytotoxicity against adriamycin-selected human MES-SA cells after 72 hrs by MTT assay; type: functional, cell-based; in short: as §5
CHO [21] = assay: Cytotoxicity against CHO cells after 72 hrs by MTT assay; type: cell-based; conditions: Cricetulus griseus; in short: as §6
HEK293 [22] = assay: Cytotoxicity against human HEK293 cells transfected with plasmid expressing MDR1 after 72 hrs by MTT assay; type: functional, cell-based; conditions: HEK293, 72 h
In short: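 ABCB1-transfected HEK293 grown in DMEM with 10% FBS and 1 mg/mL G418. MTT assay: 4000 cells/well for 24 h, serial drug dilutions, 72 h at 37 °C, 5% CO2. MTT 4 h, acidified ethanol lysis, A570 corrected at 690 nm. IC50 at 50% of untreated absorbance. Three experiments in triplicate.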

OVCAR-8 = assay: Cytotoxicity against human OVCAR8 cells after 72 hrs by MTT assay; type: functional, cell-based; conditions: OVCAR-8, 72 h; in short: as §4
NCI-H460 [23] = assay: Cytotoxicity against ABCG2-expressing human H460 cells at 10 to 20 uM after 72 hrs by MTT assay in presence of ABCG2 substrate 5 uM mitoxantrone; type: functional, cell-based
KB-V1 = assay: Cytotoxicity against P-gp expressing human KBV1 cells after 72 hrs by MTT assay in presence of 4 uM P-gp substrate Rh123; type: functional, cell-based
[24] = Cytotoxicity against P-gp expressing human KBV1 revertant cells after 72 hrs by MTT assay; type: functional, cell-based; conditions: KB-V1, 72 h, in the assay text read “P-gp-negative” for “P-gp expressing”; in short: as §1
NCI-H460 [25] = assay: Cytotoxicity against ABCG2-expressing human H460 cells at 10 uM after 72 hrs by MTT assay; type: functional, cell-based
[26] = Cytotoxicity against P-gp expressing human KBV1 cells after 72 hrs by MTT assay in presence of 100 nM TQR; conditions: KB-V1, 72 h
[27] = Aqueous solubility of the compound; type: physicochemical; conditions: buffer
[28] = Cytotoxicity against P-gp-negative human KB-3-1 cells after 72 hrs by MTT assay in presence of 100 nM TQR; conditions: KB 3-1, 72 h
[29] = Selectivity ratio of IC50 for pig LLC-PK1 cells transfected with empty vector to IC50 for pig LLC-PK1 cells; type: ADME, cell-based, Sus scrofa; conditions: read-out: Ratio IC50; in short: as §2

## COc1cc(NC(=S)N/N=C2\C(=O)Nc3ccccc32)cc(OC)c1OC
[1]
  IC50: 3.49 µM
[2]
  IC50: 11.1 µM
[3]
  Ratio IC50: 3.2

## O=C1Nc2ccccc2/C1=N/NC(=S)NCc1ccccc1
[1]
  IC50: 7.63 µM
[2]
  IC50: 11.7 µM
[3]
  Ratio IC50: 1.5

## Cc1ccc(NC(=S)N/N=C2\C(=O)Nc3ccccc32)cc1C
[1]
  IC50: 2.2 µM
[2]
  IC50: 4.37 µM
[3]
  Ratio IC50: 2

## O=C1Nc2ccccc2/C1=N/NC(=S)Nc1cccnc1
[1]
  IC50: > 50 µM
[2]
  IC50: > 50 µM

## O=C1Nc2ccccc2/C1=N/NC(=S)Nc1cc(F)c(F)c(F)c1
[1]
  IC50: 2.15 µM
[2]
  IC50: 4.41 µM
[3]
  Ratio IC50: 2.1

## O=C1Nc2ccccc2/C1=N/NC(=S)NC12CC3CC(CC(C3)C1)C2
[1]
  IC50: 1.02 µM
[2]
  IC50: 3.16 µM
[3]
  Ratio IC50: 3.1

## COc1cccc2c1C(=O)c1c(O)c3c(c(O)c1C2=O)C[C@@](O)(C(=O)CO)C[C@@H]3O[C@H]1C[C@H](N)[C@H](O)[C@H](C)O1 [DOXORUBICIN]
[1]
  IC50: 4.7 µM
NIH3T3 [4]
  IC50: 0.69 µM
NIH3T3 [5]
  IC50: 0.08 µM
HEK293 [6]
  IC50: 0.01 µM
LLC-PK1 [7]
  IC50: 0.2 µM
NIH3T3 [8]
  IC50: 0.05 µM
[9]
  IC50: 0.24 µM
[10]
  IC50: 0.01 µM
NIH3T3 [11]
  IC50: 17.5 µM
SW-620 [12]
  IC50: 0.24 µM
NCI/ADR-RES
  IC50: 9.3 µM
NIH3T3 [13]
  IC50: 0.38 µM
[14]
  IC50: 2.02 µM
[15]
  IC50: 0.03 µM
NIH3T3 [16]
  IC50: 1.58 µM
LLC-PK1 [17]
  IC50: 19.7 µM
CHO [18]
  IC50: 9.7 µM
SW-620 [19]
  IC50: 0.01 µM
[20]
  IC50: 0.87 µM
CHO [21]
  IC50: 0.08 µM
HEK293 [22]
  IC50: 0.42 µM
OVCAR-8
  IC50: 0.14 µM

## COc1ccccc1NC(=S)N/N=C1\C(=O)Nc2ccccc21
[1]
  IC50: 2.69 µM
[2]
  IC50: 4.96 µM
[3]
  Ratio IC50: 1.8

## CCCCNC(=S)N/N=C1\C(=O)Nc2ccccc21
[1]
  IC50: 5.69 µM
[2]
  IC50: 10.9 µM
[3]
  Ratio IC50: 1.9

## O=C1Nc2ccccc2/C1=N/NC(=S)Nc1ccc(C(=O)O)cc1
[1]
  IC50: > 50 µM
[2]
  IC50: > 50 µM

## O=C1Nc2ccccc2/C1=N/NC(=S)Nc1ccc(Oc2ccccc2)cc1
[1]
  IC50: 1.67 µM
[2]
  IC50: 5.72 µM
[3]
  Ratio IC50: 3.4

## O=C1Nc2ccccc2/C1=N/NC(=S)Nc1ccc([N+](=O)[O-])cc1
NCI-H460 [23]
  Activity: Active
[1]
  IC50: 2.07 µM
[2]
  IC50: 15.6 µM
[3]
  Ratio IC50: 8.3
LLC-PK1 [7]
  IC50: 28.4 µM
KB-V1
  Activity: Active
[24]
  IC50: 7.21 µM
NCI-H460 [25]
  Activity: Active
[26]
  IC50: 6.35 µM
[27]
  solubility: < 0.2 µg/mL
LLC-PK1 [17]
  IC50: 4.46 µM
[28]
  IC50: 10 µM
[29]
  selectivity ratio: 6.4

## O=C1Nc2ccccc2/C1=N/NC(=S)Nc1ccc(F)cc1
[1]
  IC50: 1.92 µM
[2]
  IC50: 14.2 µM
[3]
  Ratio IC50: 7.4

## O=C1Nc2ccccc2/C1=N/NC(=S)Nc1ccc(O)cc1
[1]
  IC50: 21.6 µM
[2]
  IC50: 35.8 µM
[3]
  Ratio IC50: 1.7

## Cc1ccc(NC(=S)N/N=C2\C(=O)Nc3ccccc32)cc1
[1]
  IC50: 2.6 µM
[2]
  IC50: 24 µM
[3]
  Ratio IC50: 9.2
